Data as given in ChEMBL document CHEMBL1154487, “Synthesis, chemical and biological studies on new Fe(3+)-glycosilated beta-diketo complexes for the treatment of iron deficiency” (Eur J Med Chem, 2008).
Activity calls are given as the source filed them. No cut-off for these calls is given here.

Assays:
[1] = Amount of free iron in Fe3+/ligand system at pH 2; details: buffer
[2] = Protonation constant, pKa by spectrophotometric method; assay type: physicochemical
Method in brief: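 Aqueous ligand solutions (2.5×10−5 M) were titrated spectrophotometrically, adjusting pH from 1 to 11 with concentrated NaOH or HCl. The UV absorbance maximum (320–365 nm) was followed versus pH. Protonation constants were computed from the spectral data.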

[3] = Chemical stability in phosphate buffer at pH 7 after 8 hrs; assay type: physicochemical
Method in brief: (§1)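 The ligand was held at 5×10−5 M in 10−2 M phosphate buffer, pH 7, at 37 °C and constant ionic strength. Degradation was followed as the change in absorbance at 345 nm. First-order kinetics were taken from ln(At/A0) versus time.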

[4] = Protonation constant, pKa by potentiometric method; assay type: physicochemical
Method in brief: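 Potentiometric titration of 3×10−3 M ligand in water at 25.0 °C, ionic strength 0.1 M (NaNO3), under nitrogen. The titrant was 1×10−2 M NaOH, over pH 2–10, with 600–720 s per point. At least 10 titrations of 40 points each were run, and constants were refined by least squares.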

[5] = Cytotoxicity against african green monkey Vero cells at 600 uM; assay type: cell-based; details: chlorocebus sabaeus, read-out: INH
Method in brief: (§2)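 Vero cells (African green monkey kidney) were grown in MEM with 10% heat-inactivated FCS at 37 °C in 5% CO2. Cells were seeded at 4×10^4 cells/well and grown 72 h with a range of compound concentrations. They were then methanol-fixed, stained with crystal violet, and the dye was extracted into acidic isopropanol and read at 540 nm. Survival is % of untreated control, mean ± SD of 3 experiments, each in triplicate.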

Liver microsomes [6] = assay: Antioxidant activity against ferric ion (Fe3+-ADP)-induced lipid peroxidation in rat liver microsomes; details: Microsome
[7] = Chemical stability in phosphate buffer at pH 7; assay type: physicochemical
Method in brief: as §1

[8] = Octanol-water partition coefficient, log P after 4 hrs by shake flask method; assay type: physicochemical
Method in brief: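 Shake-flask method at pH 7.0 (phosphate buffer). Water presaturated with n-octanol was mixed with the ligand or the Fe:L 1:3 system (10−4 M stock) and shaken at 37 °C for 4 h. After phase separation, aqueous concentration was measured spectrophotometrically. Log P is the log of the octanol/water concentration ratio.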

[9] = Cytotoxicity against african green monkey Vero cells at 800 uM; assay type: cell-based; details: chlorocebus sabaeus, read-out: INH
Method in brief: as §2

[10] = Chemical stability in phosphate buffer at pH 7 after 1 hr; assay type: physicochemical; details: pH 7, 1 h
[11] = Cytotoxicity against african green monkey Vero cells at 10 uM; assay type: cell-based; details: chlorocebus sabaeus, read-out: INH
[12] = Cytotoxicity against african green monkey Vero cells at 5 uM; assay type: cell-based; details: chlorocebus sabaeus, read-out: INH
Vero [13] = assay: Cytotoxicity against african green monkey Vero cells at 400 uM; assay type: cell-based; details: chlorocebus sabaeus
Method in brief: as §2

Vero [14] = assay: Cytotoxicity against african green monkey Vero cells; assay type: cell-based; details: Chlorocebus sabaeus
Method in brief: as §2

Liver microsomes [15] = assay: Antioxidant activity against ferric ion (Fe3+-ADP)-induced lipid peroxidation in rat liver microsomes after 30 mins; details: Microsome

| Compound | Activity [1] [%] | pKa [2] | Degradation % at 8 h [3] [%] | pKa [4] | half-life [7] [h] | logP at 4 h [8] | Stability [10] | cytotoxicity at 600 µM [5] [%] | Activity (Liver microsomes [6]) | cytotoxicity at 800 µM [9] [%] | cytotoxicity at 10 µM [11] [%] | cytotoxicity at 5 µM [12] [%] | Activity (Vero [13]) [%] | IC50 (Vero [14]) [µM] | Activity (Liver microsomes [15]) |
| --- | --- | --- | --- | --- | --- | --- | --- | --- | --- | --- | --- | --- | --- | --- | --- |
| COc1cc(/C=C/C(=O)CC(=O)/C=C/c2ccc(O)c(OC)c2)ccc1O [CURCUMIN] |  |  |  |  | 0.167 |  | Unstable |  |  |  | 20 | 10 |  |  |  |
| O=C(O)[C@H](O)[C@@H](O)[C@H](O)[C@H](O)CO [GLUCONIC ACID] | 60 |  |  |  |  |  |  |  |  |  |  |  |  |  |  |
| COc1cc(/C=C/C(O)=C/C(C)=O)ccc1O[C@@H]1O[C@H](CO)[C@@H](O)[C@H](O)[C@H]1O | 40 | 8.73 | < 10 | 8.75 | > 100 | 0.13 |  | 40 |  | 65 |  |  |  | 700 | Active |

More lines, main results first:

| Activity [1] [%] | pKa [2] | Degradation % at 8 h [3] [%] | pKa [4] | half-life [7] [h] | logP at 4 h [8] | Stability [10] | Compound | cytotoxicity at 600 µM [5] [%] | Activity (Liver microsomes [6]) | cytotoxicity at 800 µM [9] [%] | cytotoxicity at 10 µM [11] [%] | cytotoxicity at 5 µM [12] [%] | Activity (Vero [13]) [%] | IC50 (Vero [14]) [µM] | Activity (Liver microsomes [15]) |
| --- | --- | --- | --- | --- | --- | --- | --- | --- | --- | --- | --- | --- | --- | --- | --- |
| 30 | 9.22 | < 10 | 9.26 | > 100 | 0.39 |  | CC(=O)/C=C(O)/C=C/c1ccc(O[C@@H]2O[C@H](CO)[C@@H](O)[C@H](O)[C@H]2O)cc1 | 2 | inactive | 40 |  |  |  |  |  |
| 20 | 8.03 | < 10 | 8.03 | > 100 | 0.32 |  | CC(=O)/C=C(O)/C=C/c1ccc(O[C@@H]2O[C@H](CO)[C@@H](O)[C@H](O)[C@H]2O)c(O)c1 |  | inactive | 20 |  |  | 10 |  |  |
